Where only a bound is given, the exact number is not on record here.

Results on four compounds are retold here after ChEMBL document CHEMBL1152208, “The discovery of biaryl carboxamides as novel small molecule agonists of the motilin receptor” (Bioorg Med Chem Lett, 2008).

For series [1], the target named is T1, Motilin receptor (Homo sapiens, UniProt O43193). The experiment in a line: Agonist activity at human recombinant motilin receptor expressed in HEK293 cells by FLIPR assay. The class given is functional, cell-based. Put shortly: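 HEK293 cells stably expressing human motilin receptor, seeded on poly-lysine plates 24 h before assay. Loaded with Fluo-4-AM (final) and 1 mM probenecid (final) in HEPES-buffered saline with 0.1% BSA for 1 h at 25 °C, washed, rested 20 min at 25 °C. Fluorescence change followed for 2 min after compound addition. Peak change over baseline was fitted with a 4-parameter logistic to give pEC50. Mean of at least three independent experiments (n = 2 for some).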

Series [2] has as its target T2, Cytochrome P450 3A4 (Homo sapiens, UniProt P08684). As to the kind of experiment: Inhibition of CYP3A4 using diethoxyfluorescein substrate. It counts as ADME.
In series [3] the target is T2, Cytochrome P450 3A4. The experiment in a line: Inhibition of CYP3A4 using phenyl-piperazinyl-methyl-benzyl-resofurin substrate. The class given is ADME.
The subject of series [4] is Liver microsomes. The experiment in a line: Intrinsic clearance in human liver microsome. It counts as ADME.
Series [5] deals with Liver microsomes. The experiment in a line: Intrinsic clearance in rat liver microsome. It counts as ADME. In general terms: Liver microsomes are a subcellular fraction often used to study metabolism.
The target in series [6] is T3, Cytochrome P450 1A2 (Homo sapiens, UniProt P05177).
T3 sequence (P05177 whole entry): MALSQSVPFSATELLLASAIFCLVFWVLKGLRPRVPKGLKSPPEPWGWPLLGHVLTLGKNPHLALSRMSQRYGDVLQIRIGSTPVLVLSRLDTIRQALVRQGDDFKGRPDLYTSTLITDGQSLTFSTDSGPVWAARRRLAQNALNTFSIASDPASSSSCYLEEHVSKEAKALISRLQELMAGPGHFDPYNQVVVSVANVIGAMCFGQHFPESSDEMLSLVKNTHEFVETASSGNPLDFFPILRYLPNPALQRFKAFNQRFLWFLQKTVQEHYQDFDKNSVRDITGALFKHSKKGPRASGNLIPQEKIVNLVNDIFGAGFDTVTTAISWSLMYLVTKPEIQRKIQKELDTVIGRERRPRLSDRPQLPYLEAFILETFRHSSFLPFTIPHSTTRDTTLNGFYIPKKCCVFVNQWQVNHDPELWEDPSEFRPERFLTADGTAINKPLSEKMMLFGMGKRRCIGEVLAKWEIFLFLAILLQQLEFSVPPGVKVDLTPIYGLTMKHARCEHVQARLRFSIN
As to the kind of experiment: Inhibition of CYP1A2. It counts as ADME.

Series [7] deals with Cytochrome P450 2C9 (Homo sapiens, UniProt P11712). As to the kind of experiment: Inhibition of CYP2C9. The class given is ADME.
Series [8] addresses Cytochrome P450 2C19 (Homo sapiens, UniProt P33261). The experiment in a line: Inhibition of CYP2C19. The class given is ADME.
Series [9] has as its target Cytochrome P450 2D6 (Homo sapiens, UniProt P10635). As to the kind of experiment: Inhibition of CYP2D6. The class given is ADME.
The target in series [10] is Voltage-gated inwardly rectifying potassium channel KCNH2 (Homo sapiens, UniProt Q12809). As to the kind of experiment: Inhibition of human ERG binding.
The target of series [11] is Growth hormone secretagogue receptor type 1 (Homo sapiens, UniProt Q92847). The experiment in a line: Inhibition of human Ghrelin receptor.
Series [12] can be described thus: Distribution coefficient, log D at pH 7.4. The class given is physicochemical. Particulars: octanol/water.
Series [13] in a line: Clearance in rat. The class given is ADME, organism-based. Particulars: in vivo.
Series [14] can be described thus: Oral bioavailability in rat. It counts as ADME, organism-based. Particulars: in vivo.
A short description of series [15]: Clearance in dog. It counts as ADME, organism-based, Canis lupus familiaris. Particulars: in vivo.
Series [16] is described as follows: Oral bioavailability in dog. It counts as ADME, organism-based, Canis lupus familiaris. Particulars: in vivo.
Series [17] deals with Stomach. The experiment in a line: Potentiation of electrical field stimulation-induced contraction in New Zealand white rabbit gastric antrum at 10 uM. Particulars: Oryctolagus cuniculus. It counts as functional.
For series [18], the system named is Stomach. The experiment in a line: Potentiation of electrical field stimulation-induced contraction in New Zealand white rabbit gastric antrum at 3 uM. It counts as functional. Particulars: Oryctolagus cuniculus.
The test system of series [19] is Stomach. As to the kind of experiment: Potentiation of electrical field stimulation-induced contraction in New Zealand white rabbit gastric antrum at 1 uM. It counts as functional. Particulars: Oryctolagus cuniculus.
Series [20] has as its system Stomach. The experiment in a line: Potentiation of electrical field stimulation-induced contraction in New Zealand white rabbit gastric antrum at 0.3 uM. It counts as functional. Particulars: Oryctolagus cuniculus.
For series [21], the system named is Stomach. As to the kind of experiment: Potentiation of electrical field stimulation-induced contraction in New Zealand white rabbit gastric antrum at 1.5 uM. The class given is functional. Particulars: Oryctolagus cuniculus.
For series [22], the target named is T1, Motilin receptor. The experiment in a line: Agonist activity at human recombinant motilin receptor expressed in CHO cells by FLIPR assay. The class given is functional, cell-based.

T2 sequence (P08684 whole entry): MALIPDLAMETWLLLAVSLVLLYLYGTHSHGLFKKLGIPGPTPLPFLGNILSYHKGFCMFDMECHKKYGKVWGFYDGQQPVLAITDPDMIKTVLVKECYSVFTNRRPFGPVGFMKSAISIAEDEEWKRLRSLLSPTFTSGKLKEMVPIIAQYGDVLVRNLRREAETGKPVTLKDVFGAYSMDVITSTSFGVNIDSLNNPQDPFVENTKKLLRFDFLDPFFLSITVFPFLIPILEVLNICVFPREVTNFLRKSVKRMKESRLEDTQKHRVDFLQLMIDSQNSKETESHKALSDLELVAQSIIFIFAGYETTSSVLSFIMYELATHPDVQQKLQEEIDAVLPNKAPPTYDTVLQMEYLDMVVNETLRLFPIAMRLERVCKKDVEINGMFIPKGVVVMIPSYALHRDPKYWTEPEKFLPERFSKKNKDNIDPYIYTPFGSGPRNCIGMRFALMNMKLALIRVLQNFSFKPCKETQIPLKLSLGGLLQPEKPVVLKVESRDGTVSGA
T1 sequence (O43193 whole entry): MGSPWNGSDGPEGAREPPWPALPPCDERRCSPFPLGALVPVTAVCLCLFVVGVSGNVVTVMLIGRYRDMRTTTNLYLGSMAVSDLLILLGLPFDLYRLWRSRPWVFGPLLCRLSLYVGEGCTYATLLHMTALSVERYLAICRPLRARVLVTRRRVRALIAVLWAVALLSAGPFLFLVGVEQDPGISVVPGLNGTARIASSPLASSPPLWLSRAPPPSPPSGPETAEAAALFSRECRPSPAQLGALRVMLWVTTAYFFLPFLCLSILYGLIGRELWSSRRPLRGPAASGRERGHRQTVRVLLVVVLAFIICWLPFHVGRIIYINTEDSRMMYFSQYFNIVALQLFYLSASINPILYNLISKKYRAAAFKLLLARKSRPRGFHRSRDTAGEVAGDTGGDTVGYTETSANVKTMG
Chain of Cytochrome P450 2D6 (P10635 whole entry): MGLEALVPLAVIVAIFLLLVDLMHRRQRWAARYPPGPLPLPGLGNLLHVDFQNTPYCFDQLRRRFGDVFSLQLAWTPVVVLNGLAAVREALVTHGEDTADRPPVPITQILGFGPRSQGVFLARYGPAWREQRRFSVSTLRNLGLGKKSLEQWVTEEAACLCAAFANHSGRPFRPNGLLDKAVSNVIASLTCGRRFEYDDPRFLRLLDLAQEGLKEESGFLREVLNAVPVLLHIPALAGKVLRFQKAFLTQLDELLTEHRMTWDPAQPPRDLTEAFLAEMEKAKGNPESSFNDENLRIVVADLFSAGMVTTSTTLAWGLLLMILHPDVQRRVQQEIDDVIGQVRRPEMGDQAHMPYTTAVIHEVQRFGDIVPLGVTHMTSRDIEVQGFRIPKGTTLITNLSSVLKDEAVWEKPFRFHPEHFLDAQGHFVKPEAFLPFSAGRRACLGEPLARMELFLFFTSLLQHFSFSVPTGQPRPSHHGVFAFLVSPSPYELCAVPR
Chain of Cytochrome P450 2C19 (P33261 whole entry): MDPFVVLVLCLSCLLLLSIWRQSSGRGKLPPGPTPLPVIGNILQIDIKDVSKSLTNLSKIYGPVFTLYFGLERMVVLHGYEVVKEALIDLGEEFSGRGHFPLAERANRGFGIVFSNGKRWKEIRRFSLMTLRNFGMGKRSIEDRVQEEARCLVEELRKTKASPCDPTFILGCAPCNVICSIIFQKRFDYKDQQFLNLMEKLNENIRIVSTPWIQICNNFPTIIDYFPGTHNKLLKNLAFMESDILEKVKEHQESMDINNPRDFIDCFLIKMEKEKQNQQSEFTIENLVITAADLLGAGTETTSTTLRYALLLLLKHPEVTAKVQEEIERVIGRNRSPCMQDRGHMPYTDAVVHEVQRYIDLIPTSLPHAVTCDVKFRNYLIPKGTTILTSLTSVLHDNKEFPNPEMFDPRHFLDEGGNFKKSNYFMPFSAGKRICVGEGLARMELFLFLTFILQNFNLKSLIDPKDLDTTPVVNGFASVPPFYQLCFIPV
Chain of Growth hormone secretagogue receptor type 1 (Q92847 whole entry): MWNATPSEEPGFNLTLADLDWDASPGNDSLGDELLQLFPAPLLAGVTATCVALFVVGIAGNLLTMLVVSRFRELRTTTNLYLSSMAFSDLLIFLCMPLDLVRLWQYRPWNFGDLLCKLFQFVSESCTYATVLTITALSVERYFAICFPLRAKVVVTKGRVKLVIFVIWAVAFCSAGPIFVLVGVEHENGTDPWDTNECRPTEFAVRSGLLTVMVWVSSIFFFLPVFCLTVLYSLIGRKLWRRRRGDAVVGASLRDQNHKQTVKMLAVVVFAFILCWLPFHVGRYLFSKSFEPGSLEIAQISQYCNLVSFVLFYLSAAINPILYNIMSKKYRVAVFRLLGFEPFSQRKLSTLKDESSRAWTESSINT
Chain of Cytochrome P450 2C9 (P11712 whole entry): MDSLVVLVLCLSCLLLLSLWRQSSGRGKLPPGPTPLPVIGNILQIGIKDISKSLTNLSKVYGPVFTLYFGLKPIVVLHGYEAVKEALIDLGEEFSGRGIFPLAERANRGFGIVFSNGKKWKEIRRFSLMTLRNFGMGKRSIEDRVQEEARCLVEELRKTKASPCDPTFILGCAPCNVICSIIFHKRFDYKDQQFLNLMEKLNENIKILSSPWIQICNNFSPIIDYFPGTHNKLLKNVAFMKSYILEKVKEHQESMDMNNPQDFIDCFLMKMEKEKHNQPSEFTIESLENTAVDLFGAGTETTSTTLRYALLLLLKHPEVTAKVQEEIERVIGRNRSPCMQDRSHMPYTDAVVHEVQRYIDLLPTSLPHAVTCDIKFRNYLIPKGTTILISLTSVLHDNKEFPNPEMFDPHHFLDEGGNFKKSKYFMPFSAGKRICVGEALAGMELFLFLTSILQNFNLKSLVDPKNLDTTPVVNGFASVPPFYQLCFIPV
Chain of Voltage-gated inwardly rectifying potassium channel KCNH2 (Q12809 whole entry): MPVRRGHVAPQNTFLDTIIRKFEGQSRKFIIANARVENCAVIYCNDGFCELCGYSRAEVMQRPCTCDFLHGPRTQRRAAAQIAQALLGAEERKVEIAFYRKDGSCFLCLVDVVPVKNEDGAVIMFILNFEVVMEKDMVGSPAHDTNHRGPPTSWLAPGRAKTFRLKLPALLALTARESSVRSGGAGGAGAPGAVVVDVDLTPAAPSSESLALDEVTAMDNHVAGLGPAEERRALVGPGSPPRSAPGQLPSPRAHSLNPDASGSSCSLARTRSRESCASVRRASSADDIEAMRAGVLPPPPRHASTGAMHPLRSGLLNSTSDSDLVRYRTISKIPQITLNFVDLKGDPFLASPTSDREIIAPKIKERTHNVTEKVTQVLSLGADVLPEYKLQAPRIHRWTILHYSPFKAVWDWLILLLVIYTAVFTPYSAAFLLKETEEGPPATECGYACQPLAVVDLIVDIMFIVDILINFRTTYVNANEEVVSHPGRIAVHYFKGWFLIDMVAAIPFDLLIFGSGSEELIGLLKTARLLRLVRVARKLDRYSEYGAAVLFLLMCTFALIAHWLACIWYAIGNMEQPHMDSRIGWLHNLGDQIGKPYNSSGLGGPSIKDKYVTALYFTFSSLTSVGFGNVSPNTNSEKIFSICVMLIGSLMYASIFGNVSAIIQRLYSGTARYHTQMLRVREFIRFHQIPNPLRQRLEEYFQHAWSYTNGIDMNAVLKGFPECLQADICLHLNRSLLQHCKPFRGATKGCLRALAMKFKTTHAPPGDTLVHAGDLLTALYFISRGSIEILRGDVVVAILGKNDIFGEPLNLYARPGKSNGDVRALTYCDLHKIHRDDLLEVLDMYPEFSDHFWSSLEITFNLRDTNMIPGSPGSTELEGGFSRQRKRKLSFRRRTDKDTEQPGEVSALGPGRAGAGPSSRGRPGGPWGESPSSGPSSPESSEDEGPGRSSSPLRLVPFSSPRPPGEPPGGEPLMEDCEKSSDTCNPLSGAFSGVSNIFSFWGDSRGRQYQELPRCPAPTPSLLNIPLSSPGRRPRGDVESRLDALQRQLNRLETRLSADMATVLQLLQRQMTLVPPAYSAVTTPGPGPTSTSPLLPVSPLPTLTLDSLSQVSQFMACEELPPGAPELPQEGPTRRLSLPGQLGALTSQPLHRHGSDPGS

In general, EC50 refers to the concentration needed to bring the measured effect to its halfway point. One may read the IC50 as the concentration that inhibits the measured activity by half. A lower IC50 goes with greater potency in that assay. As usually defined, the logD is the decadic logarithm of the distribution of all forms, ionised or not, between an organic phase and buffer at a given pH. For orientation: clearance means the rate of elimination divided by the concentration. As usually defined, the bioavailability is the share of a dose that reaches the circulation, judged against a reference dose that is usually intravenous. Higher therefore signals much systemic uptake. As usually defined, the Emax is the maximal effect, on the per cent scale that the assay sets. Take `C[C@@H]1CN(Cc2ccc(-c3cccnc3C(=O)N3CCC(Nc4ccc(F)cc4)CC3)cc2)C[C@H](C)N1`: the EC50 in series [1] was 0.02 µM; in series [11], 0.1 µM. For the same compound, the IC50 was more than 100 µM in [2]; more than 100 µM in series [3]; more than 100 µM in series [6]; more than 100 µM in series [7]; more than 100 µM in series [8]; 15 µM in [9]. This compound also had an IC50 in series [10] of more than 31.6 µM. Also, the CL was 2.6 mL/min/g in series [4] and 2.8 mL/min/g in series [5]. In series [12], the logD stood at 0.72. For the same compound, the values for the clearance in [13] and in series [15] were 53 mL/min/kg and 19 mL/min/kg, respectively. For the same compound, the bioavailability in series [14] is 13%; in series [16] it was 58%. In series [17], the Emax at 10 µM worked out at 486%. The Emax at 3 µM in series [18] is 343%. Moreover, the Emax at 1 µM in series [19] is 299%. For the same compound, in series [20], the Emax at 0.3 µM came out at 168%.
`C[C@@H]1CN(Cc2ccc(-n3ccnc3C(=O)N3CCC(Nc4cccc(F)c4)CC3)cc2)C[C@H](C)N1`: the EC50 in series [1] is 0.0158 µM; in series [11] it was 0.501 µM. The IC50 in series [2] is 58 µM; in [3], 46 µM; in series [6] it was 74 µM; in [7] it was more than 100 µM; in series [8] it was more than 100 µM; in series [9], 29 µM. Further, the figures for the CL in series [4] and in series [5] were 3.4 mL/min/g and 4.1 mL/min/g, respectively. The logD in series [12] was 0.82. The clearance in series [13] worked out at 61 mL/min/kg. The compound further displayed a bioavailability in series [14] of 17%. The Emax at 3 µM in series [18] came out at 224%. Further, in series [20], the Emax at 0.3 µM was 73%. For the same compound, the Emax at 1.5 µM in [21] came to 302%.
Turning to `COc1cccc(CCN(Cc2ccccc2-c2ccc(CN3C[C@@H](C)N[C@@H](C)C3)cc2)C(=O)NC2CCCCC2)c1`, the EC50 in series [1] is 0.0501 µM; in series [22], 0.01 µM. For the same compound, the IC50 in [2] is 0.2 µM; in series [3], 0.4 µM. Besides, the CL in series [4] is more than 50 mL/min/g; in series [5], 23 mL/min/g.
On to `CC[C@H]1OC(=O)[C@H](C)[C@@H](O[C@H]2C[C@@](C)(OC)[C@@H](O)[C@H](C)O2)[C@H](C)[C@@H](O[C@@H]2O[C@H](C)C[C@H](N(C)C)[C@H]2O)[C@](C)(O)C[C@@H](C)C(=O)[C@H](C)[C@@H](O)[C@]1(C)O` [ERYTHROMYCIN], for which the Emax at 10 µM in series [17] was determined as 368%. In addition, the Emax at 3 µM in [18] turned out to be 490%. In addition, the Emax at 1 µM in series [19] was 189%. Also, the Emax at 0.3 µM in series [20] came out at 69%.
